This is an account of results in ChEMBL document CHEMBL1125434, “Preparation and in vitro and in vivo evaluation of quinolones with selective activity against gram-positive organisms” (1992).

The MIC is the lowest concentration found to suppress growth. In general, ED50 refers to the dose that gives a 50% effect, or the effect in half of the subjects. Low readings indicate greater potency, high ones weaker potency.

Format in all cases: functional
One test relates to Streptococcus pyogenes. In words: In vitro minimum inhibitory concentration against Streptococcus pyogenes 930 using brain-heart infusion agar. Summed up: (§1)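 Overnight cultures were grown in BHI broth at 36 °C. Twofold dilutions of a 2000 µg/mL stock were made in BHI agar, giving 200–0.005 µg/mL. Plates received about 10^4 organisms and were incubated for 18 h at 36 °C. MIC was the lowest concentration with no visible growth on the plate.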

The next test deals with Escherichia coli. In words: In vitro minimum inhibitory concentration against Escherichia coli Juhl using brain-heart infusion agar. In a few lines:
as §1

The subject of a further test is Klebsiella pneumoniae. Briefly: In vitro minimum inhibitory concentration against Klebsiella pneumoniae 8045 using brain-heart infusion agar. In a few lines:
as §1

The subject of test [1] is Pseudomonas aeruginosa. Briefly: In vitro minimum inhibitory concentration against Pseudomonas aeruginosa A5007 using brain-heart infusion agar. Summed up: as §1
The test system of test [2] is Pseudomonas aeruginosa. In words: In vitro minimum inhibitory concentration against Pseudomonas aeruginosa K799 / WT using brain-heart infusion agar. In a few lines: as §1
The test system of test [3] is Staphylococcus aureus. Briefly: In vitro minimum inhibitory concentration against Staphylococcus aureus CMX 553 using brain-heart infusion agar. Summed up: as §1
The test system of the next test is Acinetobacter. In words: In vitro minimum inhibitory concentration against Acinetobacter CMX 669 using brain-heart infusion agar. Summed up: as §1
In another test the test system is Klebsiella aerogenes. Briefly: In vitro minimum inhibitory concentration against Enterobacter aerogenes ATCC 13048 using brain-heart infusion agar. In a few lines: as §1
The subject of the next test is Streptococcus equinus. Briefly: In vitro minimum inhibitory concentration against Streptococcus bovis A5169 using brain-heart infusion agar. Summed up: as §1
Another test has as its system Streptococcus agalactiae. In words: In vitro minimum inhibitory concentration against Streptococcus agalactiae CMX 508 using brain-heart infusion agar. Summed up:
as §1

Test [4] deals with Staphylococcus epidermidis. In words: In vitro minimum inhibitory concentration against Staphylococcus epidermidis 3159 using brain-heart infusion agar. In a few lines: as §1
Test [5] concerns Staphylococcus aureus. Briefly: In vitro minimum inhibitory concentration against Staphylococcus aureus ATCC 6538P using brain-heart infusion agar. In a few lines:
as §1

Test [6] concerns Staphylococcus aureus. Briefly: In vitro minimum inhibitory concentration against Staphylococcus aureus A 5177 using brain-heart infusion agar. In a few lines:
as §1

Another test deals with Enterococcus faecium. Briefly: In vitro minimum inhibitory concentration against Enterococcus faecium ATCC 8043 using brain-heart infusion agar. In a few lines: as §1
In test [7] the test system is Staphylococcus aureus. In words: In vivo antibacterial activity against Staphylococcus aureus NCTC 10649 infected mouse by oral administration. In a few lines:
(§2)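 Compound was given in water or in dilute NaOH diluted with water, orally or subcutaneously. The dose was split equally between 1 and 5 h post-infection. Groups were 10 mice at ≥3 dose levels. ED50 was calculated from day-6 cumulative mortality by the trimmed Logit method.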

Test [8] relates to Staphylococcus aureus. In words: In vivo antibacterial activity against Staphylococcus aureus NCTC 10649 infected mouse by subcutaneous administration. Conditions: sc. In a few lines:
as §2

Test [9] has as its system Staphylococcus aureus. In words: In vitro minimum inhibitory concentration against Staphylococcus aureus NCTC 10649 using brain-heart infusion agar. In a few lines: as §1

Each structure is given as a SMILES string. ≈ marks a conversion by molar mass, not a printed value.

For `NC1CCN(c2nc3c(cc2F)c(=O)c(C(=O)O)cn3C2CC2)C1` (stereo unspecified), the MIC was 0.39 mg/L (≈ 1.17 µM) in the test with Streptococcus pyogenes; 0.01 mg/L (≈ 0.0301 µM) against Escherichia coli; 0.01 mg/L (≈ 0.0301 µM) against Klebsiella pneumoniae; 0.1 mg/L (≈ 0.301 µM) against Pseudomonas aeruginosa [1]; 0.1 mg/L (≈ 0.301 µM) in the test with Pseudomonas aeruginosa [2]; 0.1 mg/L (≈ 0.301 µM) against Staphylococcus aureus [3]. Moreover, the MIC in the test with Acinetobacter worked out at 0.1 mg/L (≈ 0.301 µM); against Klebsiella aerogenes, 0.02 mg/L (≈ 0.0602 µM); against Streptococcus equinus, 0.78 mg/L (≈ 2.35 µM); in the test on Streptococcus agalactiae, 0.39 mg/L (≈ 1.17 µM); in test [4], 0.1 mg/L (≈ 0.301 µM); in the test with Staphylococcus aureus [5], 0.1 mg/L (≈ 0.301 µM). Besides, the values for the MIC against Staphylococcus aureus [6] and in the test on Enterococcus faecium were 0.2 mg/L (≈ 0.602 µM) and 0.39 mg/L (≈ 1.17 µM), respectively.

With `O=C(O)c1cn(C2CC2)c2cc(N3CCNCC3)c(F)cc2c1=O` [CIPROFLOXACIN], the values for the ED50 with Staphylococcus aureus [7] and in the test on Staphylococcus aureus [8] were 15.5 mg/kg and 1.6 mg/kg, respectively.

In the case of `CO/N=C1/CCN(c2cc3c(cc2F)c(=O)c(C(=O)O)cn3-c2ccc(F)cc2F)C1`, the MIC turned out to be 0.05 mg/L (≈ 0.116 µM) against Staphylococcus aureus [9]; 0.39 mg/L (≈ 0.904 µM) in the test on Streptococcus pyogenes; 0.78 mg/L (≈ 1.81 µM) in the test with Escherichia coli; 0.78 mg/L (≈ 1.81 µM) against Klebsiella pneumoniae; 6.2 mg/L (≈ 14.4 µM) in the test on Pseudomonas aeruginosa [1]; 6.2 mg/L (≈ 14.4 µM) in the test with Pseudomonas aeruginosa [2]. Besides, the MIC was found to be 0.05 mg/L (≈ 0.116 µM) against Staphylococcus aureus [3]; 0.78 mg/L (≈ 1.81 µM) in the test on Acinetobacter; 3.1 mg/L (≈ 7.19 µM) with Klebsiella aerogenes; 1.56 mg/L (≈ 3.62 µM) with Streptococcus equinus; 0.39 mg/L (≈ 0.904 µM) in the test on Streptococcus agalactiae; 0.05 mg/L (≈ 0.116 µM) in test [4]. The MIC with Staphylococcus aureus [5] came to 0.02 mg/L (≈ 0.0464 µM); against Staphylococcus aureus [6], 0.05 mg/L (≈ 0.116 µM); with Enterococcus faecium, 0.39 mg/L (≈ 0.904 µM).

Take `O=C1CCN(c2cc3c(cc2F)c(=O)c(C(=O)O)cn3C2CC2)C1`: the MIC was 1.56 mg/L (≈ 4.72 µM) in the test on Staphylococcus aureus [9]; > 100 mg/L in the test on Streptococcus pyogenes; 6.2 mg/L (≈ 18.8 µM) with Escherichia coli; 6.2 mg/L (≈ 18.8 µM) against Klebsiella pneumoniae; > 100 mg/L against Pseudomonas aeruginosa [1]; > 100 mg/L in the test with Pseudomonas aeruginosa [2]. In addition, the MIC against Staphylococcus aureus [3] is 3.1 mg/L (≈ 9.38 µM); with Acinetobacter, 50 mg/L (≈ 151 µM); in the test with Klebsiella aerogenes, 12.5 mg/L (≈ 37.8 µM); against Streptococcus equinus, > 100 mg/L; in the test with Streptococcus agalactiae, 100 mg/L (≈ 303 µM); in test [4], 3.1 mg/L (≈ 9.38 µM). Besides, the MIC is 1.56 mg/L (≈ 4.72 µM) in the test on Staphylococcus aureus [5], 3.1 mg/L (≈ 9.38 µM) against Staphylococcus aureus [6] and > 100 mg/L with Enterococcus faecium.

Take `CON=C1CCN(c2c(F)cc3c(=O)c(C(=O)O)cn(C4CC4)c3c2F)CC1`: the minimal inhibitory concentration (MIC) was 0.05 mg/L (≈ 0.128 µM) in the test on Staphylococcus aureus [9]; 1.56 mg/L (≈ 3.99 µM) with Streptococcus pyogenes; 1.56 mg/L (≈ 3.99 µM) with Escherichia coli; 3.1 mg/L (≈ 7.92 µM) against Klebsiella pneumoniae; > 100 mg/L with Pseudomonas aeruginosa [1]; > 100 mg/L against Pseudomonas aeruginosa [2]. Also, the MIC with Staphylococcus aureus [3] was 0.1 mg/L (≈ 0.256 µM); with Acinetobacter, 3.1 mg/L (≈ 7.92 µM); with Klebsiella aerogenes, > 100 mg/L; in the test with Streptococcus equinus, 3.1 mg/L (≈ 7.92 µM); in the test on Streptococcus agalactiae, 1.56 mg/L (≈ 3.99 µM); in test [4] it was 0.1 mg/L (≈ 0.256 µM). Moreover, the minimum inhibitory concentration (MIC) against Staphylococcus aureus [5] was found to be 0.05 mg/L (≈ 0.128 µM); against Staphylococcus aureus [6], 0.1 mg/L (≈ 0.256 µM); against Enterococcus faecium, 1.56 mg/L (≈ 3.99 µM).

Take `CO/N=C1\CCN(c2nc3c(cc2F)c(=O)c(C(=O)O)cn3C2CC2)C1`: the MIC in the test with Staphylococcus aureus [9] is 0.02 mg/L (≈ 0.0555 µM); with Streptococcus pyogenes, 0.78 mg/L (≈ 2.16 µM); in the test on Escherichia coli, 0.39 mg/L (≈ 1.08 µM); with Klebsiella pneumoniae, 0.1 mg/L (≈ 0.278 µM); against Pseudomonas aeruginosa [1] it was 3.1 mg/L (≈ 8.6 µM); with Pseudomonas aeruginosa [2], 1.56 mg/L (≈ 4.33 µM). Besides, the MIC against Staphylococcus aureus [3] came out at 0.05 mg/L (≈ 0.139 µM); against Acinetobacter it was 0.39 mg/L (≈ 1.08 µM); against Klebsiella aerogenes, 0.78 mg/L (≈ 2.16 µM); in the test on Streptococcus equinus, 1.56 mg/L (≈ 4.33 µM); in the test with Streptococcus agalactiae it was 0.78 mg/L (≈ 2.16 µM); in test [4], 0.1 mg/L (≈ 0.278 µM). Also, the results for the minimum inhibitory concentration (MIC) against Staphylococcus aureus [5], in the test with Staphylococcus aureus [6] and in the test with Enterococcus faecium were 0.02 mg/L (≈ 0.0555 µM), 0.05 mg/L (≈ 0.139 µM) and 0.78 mg/L (≈ 2.16 µM), respectively.

For `O=C1CCN(c2c(F)cc3c(=O)c(C(=O)O)cn(C4CC4)c3c2F)C1`, the MIC in the test on Staphylococcus aureus [9] was 0.39 mg/L (≈ 1.12 µM); against Streptococcus pyogenes, 25 mg/L (≈ 71.8 µM); against Escherichia coli it was 0.39 mg/L (≈ 1.12 µM); with Klebsiella pneumoniae, 0.39 mg/L (≈ 1.12 µM); against Pseudomonas aeruginosa [1] it was 50 mg/L (≈ 144 µM); in the test with Pseudomonas aeruginosa [2], 50 mg/L (≈ 144 µM). For the same compound, the MIC in the test with Staphylococcus aureus [3] was 0.39 mg/L (≈ 1.12 µM); in the test with Acinetobacter it was 3.1 mg/L (≈ 8.9 µM); in the test with Klebsiella aerogenes it was 1.56 mg/L (≈ 4.48 µM); with Streptococcus equinus, 50 mg/L (≈ 144 µM); against Streptococcus agalactiae, 12.5 mg/L (≈ 35.9 µM); in [4], 1.56 mg/L (≈ 4.48 µM). Moreover, the MIC in the test on Staphylococcus aureus [5] stood at 0.78 mg/L (≈ 2.24 µM); with Staphylococcus aureus [6], 0.78 mg/L (≈ 2.24 µM); against Enterococcus faecium it was 6.2 mg/L (≈ 17.8 µM).
